In the M2OR odorant receptor database:
Where a chain is given by its changes, count along the chain named.

What was measured:
Conditions in all cases: stereoisomer not certain
OR5C1 (Homo sapiens) = molecular target: T1, OR5C1 (Homo sapiens) (UniProt Q8NGR4)
T1 sequence (whole entry): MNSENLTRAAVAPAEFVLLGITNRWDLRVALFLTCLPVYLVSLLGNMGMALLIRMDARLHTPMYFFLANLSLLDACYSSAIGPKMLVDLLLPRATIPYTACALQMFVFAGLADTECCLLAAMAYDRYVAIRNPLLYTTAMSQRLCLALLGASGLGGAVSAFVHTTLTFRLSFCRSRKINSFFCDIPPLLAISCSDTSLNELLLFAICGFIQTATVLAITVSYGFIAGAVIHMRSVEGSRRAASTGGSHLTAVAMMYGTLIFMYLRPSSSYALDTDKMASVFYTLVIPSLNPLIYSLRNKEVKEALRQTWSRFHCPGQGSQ
Method in brief: (§1)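 Values were gathered from published papers (main text and supplementary material), with extra details requested from the original authors when needed, and checked for typos and inconsistencies. Each receptor–molecule pair is called responsive (active) if the original authors judged the measured signal statistically different from baseline, and non-responsive (inactive) otherwise. Assay methods varied by source, often transient mammalian cell-line luciferase assays. Recorded details include cell line, G-protein, co-transfected protein and tags.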

OR5D13 (Homo sapiens) = molecular target: T2, OR5D13 (Homo sapiens) (UniProt Q8NGL4)
T2 sequence (whole entry): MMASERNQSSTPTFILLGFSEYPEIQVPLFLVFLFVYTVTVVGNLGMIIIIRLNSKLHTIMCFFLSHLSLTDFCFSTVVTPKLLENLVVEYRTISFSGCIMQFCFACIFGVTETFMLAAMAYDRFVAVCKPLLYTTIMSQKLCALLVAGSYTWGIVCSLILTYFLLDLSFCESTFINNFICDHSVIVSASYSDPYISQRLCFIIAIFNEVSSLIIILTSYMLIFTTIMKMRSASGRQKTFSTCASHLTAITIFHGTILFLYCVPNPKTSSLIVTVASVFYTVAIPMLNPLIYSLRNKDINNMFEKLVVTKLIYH
Method in brief: as §1

OR5D14 (Homo sapiens) = molecular target: T3, OR5D14 (Homo sapiens) (UniProt Q8NGL3)
T3 sequence (whole entry): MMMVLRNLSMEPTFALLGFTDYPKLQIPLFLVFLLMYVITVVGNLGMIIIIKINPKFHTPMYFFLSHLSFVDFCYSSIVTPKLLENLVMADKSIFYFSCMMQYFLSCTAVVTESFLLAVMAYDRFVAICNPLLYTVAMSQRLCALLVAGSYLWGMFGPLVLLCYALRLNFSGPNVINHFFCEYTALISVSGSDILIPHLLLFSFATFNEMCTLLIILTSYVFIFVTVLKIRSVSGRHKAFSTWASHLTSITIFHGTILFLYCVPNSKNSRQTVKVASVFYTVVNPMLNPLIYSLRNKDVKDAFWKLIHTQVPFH
Method in brief: as §1

OR5D16 (Homo sapiens) = molecular target: T4, OR5D16 (Homo sapiens) (UniProt Q8NGK9)
T4 sequence (whole entry): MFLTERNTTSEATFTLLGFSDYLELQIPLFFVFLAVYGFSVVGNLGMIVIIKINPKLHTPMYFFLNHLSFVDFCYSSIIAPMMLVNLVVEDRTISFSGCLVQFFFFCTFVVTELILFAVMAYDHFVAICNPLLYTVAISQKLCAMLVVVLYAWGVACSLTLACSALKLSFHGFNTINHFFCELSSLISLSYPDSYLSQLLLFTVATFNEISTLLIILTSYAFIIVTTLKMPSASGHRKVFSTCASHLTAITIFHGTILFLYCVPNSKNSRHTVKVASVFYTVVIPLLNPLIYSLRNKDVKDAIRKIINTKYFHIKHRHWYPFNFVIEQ
Method in brief: as §1

OR5D18 (Homo sapiens) = molecular target: T5, OR5D18 (Homo sapiens) (UniProt Q8NGL1)
T5 sequence (whole entry): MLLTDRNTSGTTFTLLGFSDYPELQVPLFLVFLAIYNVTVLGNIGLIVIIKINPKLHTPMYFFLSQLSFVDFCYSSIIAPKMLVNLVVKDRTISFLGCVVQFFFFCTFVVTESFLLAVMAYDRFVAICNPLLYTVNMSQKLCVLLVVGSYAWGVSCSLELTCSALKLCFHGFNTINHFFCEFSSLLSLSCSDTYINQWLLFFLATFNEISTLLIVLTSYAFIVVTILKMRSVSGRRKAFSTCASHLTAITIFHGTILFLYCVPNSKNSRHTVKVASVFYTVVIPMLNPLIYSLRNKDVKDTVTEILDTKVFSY
Method in brief: as §1

OR5BC C141R = tested on: T6, OR5BC C141R
T6 sequence (whole entry): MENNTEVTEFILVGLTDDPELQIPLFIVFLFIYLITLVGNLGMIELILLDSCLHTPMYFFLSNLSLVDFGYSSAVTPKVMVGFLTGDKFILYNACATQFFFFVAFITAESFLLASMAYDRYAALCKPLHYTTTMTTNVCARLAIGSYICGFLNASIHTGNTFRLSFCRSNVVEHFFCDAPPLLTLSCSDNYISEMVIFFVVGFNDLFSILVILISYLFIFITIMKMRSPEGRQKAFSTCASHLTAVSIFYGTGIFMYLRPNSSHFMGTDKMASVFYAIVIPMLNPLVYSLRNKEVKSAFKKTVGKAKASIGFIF
Method in brief: as §1

OR5BH L80I I85M = tested on: T7, OR5BH L80I I85M
T7 sequence (whole entry): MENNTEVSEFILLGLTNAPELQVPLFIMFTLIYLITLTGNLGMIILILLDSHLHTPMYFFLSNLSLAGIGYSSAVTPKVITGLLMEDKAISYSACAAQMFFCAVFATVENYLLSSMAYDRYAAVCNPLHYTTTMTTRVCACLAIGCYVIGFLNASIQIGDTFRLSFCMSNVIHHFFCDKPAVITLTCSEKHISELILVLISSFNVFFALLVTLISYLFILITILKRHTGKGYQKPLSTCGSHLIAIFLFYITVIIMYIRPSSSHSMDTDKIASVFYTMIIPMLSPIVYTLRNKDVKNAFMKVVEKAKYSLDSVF
Method in brief: as §1

OR5BH L80I = tested on: T8, OR5BH L80I
T8 sequence (whole entry): T7 sequence (whole entry) with M85I
Method in brief: as §1

OR5DD C62Y = tested on: T9, OR5DD C62Y
T9 sequence (whole entry): T2 sequence (whole entry) with C62Y
Method in brief: as §1

OR5DE S249A L290P = tested on: T10, OR5DE S249A L290P
T10 sequence (whole entry): T3 sequence (whole entry) with S249A, L290P
Method in brief: as §1

Measured: odorant receptor agonist call

CCCCC(S)C(C)CO (stereo not given)
inactive: OR5C1 (Homo sapiens) | OR5D13 (Homo sapiens) | OR5D14 (Homo sapiens) | OR5D16 (Homo sapiens) | OR5D18 (Homo sapiens)

CCCCCCC=CCCC=O
inactive: OR5BC C141R | OR5BH L80I I85M | OR5BH L80I | OR5C1 (Homo sapiens) | OR5D13 (Homo sapiens) | OR5D14 (Homo sapiens) | OR5D16 (Homo sapiens) | OR5D18 (Homo sapiens) | OR5DD C62Y | OR5DE S249A L290P

Cc1cnc(C)c(C)n1
inactive: OR5BC C141R | OR5BH L80I I85M | OR5BH L80I | OR5C1 (Homo sapiens) | OR5D13 (Homo sapiens) | OR5D14 (Homo sapiens) | OR5D16 (Homo sapiens) | OR5D18 (Homo sapiens) | OR5DD C62Y | OR5DE S249A L290P

CC1=C(O)C(=O)C(C)O1 (stereo not given)
inactive: OR5BC C141R | OR5BH L80I I85M | OR5BH L80I | OR5C1 (Homo sapiens) | OR5D13 (Homo sapiens) | OR5D14 (Homo sapiens) | OR5D16 (Homo sapiens) | OR5D18 (Homo sapiens) | OR5DD C62Y | OR5DE S249A L290P

CCC1OC(=O)C(O)=C1C (stereo not given)
inactive: OR5BC C141R | OR5BH L80I I85M | OR5BH L80I | OR5C1 (Homo sapiens) | OR5D13 (Homo sapiens) | OR5D14 (Homo sapiens) | OR5D16 (Homo sapiens) | OR5D18 (Homo sapiens) | OR5DD C62Y | OR5DE S249A L290P

CCCCCC(=O)C(C)C(C)=O (stereo not given)
inactive: OR5C1 (Homo sapiens) | OR5D13 (Homo sapiens) | OR5D14 (Homo sapiens) | OR5D16 (Homo sapiens) | OR5D18 (Homo sapiens)

CC1=C(O)C(=O)OC1C (stereo not given)
inactive: OR5BC C141R | OR5BH L80I I85M | OR5BH L80I | OR5C1 (Homo sapiens) | OR5D13 (Homo sapiens) | OR5D14 (Homo sapiens) | OR5D16 (Homo sapiens) | OR5D18 (Homo sapiens) | OR5DD C62Y | OR5DE S249A L290P

CCC1OC(C)=C(O)C1=O (stereo not given)
inactive: OR5BC C141R | OR5BH L80I I85M | OR5BH L80I | OR5C1 (Homo sapiens) | OR5D13 (Homo sapiens) | OR5D14 (Homo sapiens) | OR5D16 (Homo sapiens) | OR5D18 (Homo sapiens) | OR5DD C62Y | OR5DE S249A L290P

CC1=NC(C)C(C)S1 (stereo not given)
inactive: OR5BC C141R | OR5BH L80I I85M | OR5BH L80I | OR5C1 (Homo sapiens) | OR5D13 (Homo sapiens) | OR5D14 (Homo sapiens) | OR5D16 (Homo sapiens) | OR5D18 (Homo sapiens) | OR5DD C62Y | OR5DE S249A L290P

CCCCCC(S)C(C)CO (stereo not given)
inactive: OR5C1 (Homo sapiens) | OR5D13 (Homo sapiens) | OR5D14 (Homo sapiens) | OR5D16 (Homo sapiens) | OR5D18 (Homo sapiens)

CC(CO)CS (stereo not given)
inactive: OR5C1 (Homo sapiens) | OR5D13 (Homo sapiens) | OR5D14 (Homo sapiens) | OR5D16 (Homo sapiens) | OR5D18 (Homo sapiens)

CC1CCCCCCCCCCCCC(=O)C1 (stereo not given)
inactive: OR5C1 (Homo sapiens) | OR5D13 (Homo sapiens) | OR5D14 (Homo sapiens) | OR5D16 (Homo sapiens) | OR5D18 (Homo sapiens)

CCCC(S)CCOC(C)=O (stereo not given)
inactive: OR5BC C141R | OR5BH L80I I85M | OR5BH L80I | OR5C1 (Homo sapiens) | OR5D13 (Homo sapiens) | OR5D14 (Homo sapiens) | OR5D16 (Homo sapiens) | OR5D18 (Homo sapiens) | OR5DD C62Y | OR5DE S249A L290P

CCC(S)C(C)CO (stereo not given)
inactive: OR5C1 (Homo sapiens) | OR5D13 (Homo sapiens) | OR5D14 (Homo sapiens) | OR5D16 (Homo sapiens) | OR5D18 (Homo sapiens)

CC(=O)c1c(C)c([N+](=O)[O-])c(C(C)(C)C)c([N+](=O)[O-])c1C
inactive: OR5C1 (Homo sapiens) | OR5D13 (Homo sapiens) | OR5D14 (Homo sapiens) | OR5D16 (Homo sapiens) | OR5D18 (Homo sapiens)
